Series [1] concerns Coxsackievirus A16. Put plainly: Antiviral activity against Coxsackievirus A16 infected in african green monkey Vero cells assessed as inhibition of viral growth after 24 hrs by Reed-Muench method. In kind it is functional, cell-based. An outline of the steps:
(§1)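 Vero cells were seeded and after 24 h exposed to virus for 2 h. Compounds were then added after being dissolved in DMSO and diluted in culture medium. Cell-control and virus-control wells were run alongside. Cytopathic effect was scored once the virus wells exceeded grade 4. The 50% inhibitory concentration of virus growth was calculated by the Reed–Muench method.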

The test system of series [2] is Vero. Description: (§2) Cytotoxicity against african green monkey Vero cells. The note with it: chlorocebus sabaeus, vero. The format is cell-based. An outline of the steps:
(§3)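 TC50 is the compound concentration killing 50% of Vero cells (inhibiting cell growth by 50%). Compounds were dissolved in DMSO and diluted in medium, then added to seeded Vero cells. Cell wells were examined when cytopathic effect in virus-infected control wells exceeded grade 4.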

The subject of series [3] is Coxsackievirus B3. Description: Antiviral activity against Coxsackievirus B3 infected in african green monkey Vero cells assessed as inhibition of viral growth after 24 hrs by Reed-Muench method. In kind it is functional, organism-based. The settings on record: Enterovirus B. An outline of the steps:
as §1

Series [4] in a line: as §2. In kind it is cell-based. The note with it: chlorocebus sabaeus, Vero cells; read-out: TC50 (the source's name). The method in brief:
as §3

The nature of series [5]: Selectivity index, ratio of TC50 for african green monkey Vero cells to IC50 for Coxsackievirus B3. In kind it is toxicity, cell-based. The settings on record: read-out: Selectivity Index. An outline of the steps:
(§4)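 Selectivity index is calculated as TC50 in Vero cells divided by the antiviral IC50 against the named enterovirus. Both values come from the same Vero cytopathic-effect assay, with compounds dissolved in DMSO and diluted in medium.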

The nature of series [6]: Selectivity index, ratio of TC50 for african green monkey Vero cells to IC50 for Human enterovirus 71. In kind it is toxicity, cell-based. The settings on record: read-out: Selectivity Index. An outline of the steps: as §4
In series [7] the test system is Enterovirus A71. Put plainly: Antiviral activity against Human enterovirus 71 infected in african green monkey Vero cells assessed as inhibition of viral growth after 48 hrs by Reed-Muench method. The note with it: Enterovirus A. The format is functional, organism-based. The method in brief:
as §1

Series [8] deals with Coxsackievirus B6. Put plainly: Antiviral activity against Coxsackievirus B6 infected in african green monkey Vero cells assessed as inhibition of viral growth after 24 hrs by Reed-Muench method. The format is functional, organism-based. The settings on record: Enterovirus B. The method in brief:
as §1

Series [9] concerns Enterovirus A71. Put plainly: Antiviral activity against Human enterovirus 71 infected in african green monkey Vero cells assessed as inhibition of viral growth after 24 hrs by Reed-Muench method. In kind it is functional, organism-based. The settings on record: Enterovirus A. An outline of the steps: as §1
A short description of series [10]: Selectivity index, ratio of TC50 for african green monkey Vero cells to IC50 for Coxsackievirus B6. The settings on record: read-out: Selectivity Index. The format is toxicity, cell-based. An outline of the steps: as §4
A short description of series [11]: Selectivity index, ratio of TC50 for african green monkey Vero cells to IC50 for Coxsackievirus A16. The format is toxicity, cell-based. The settings on record: read-out: Selectivity Index. The method in brief:
as §4

The mark [12] stands for this setting: Enterovirus A, Vero, 24 h, read-out: IC50.

For `COc1ccc(-c2nc3c(C(=O)Nc4ncc[nH]4)cccc3[nH]2)cc1OC`, the IC50 result in series [1] (vero) was “Not Active”. In addition, the TC50 result in series [2] was “Not Active”.
On to `O=C(N[C@H](CO)[C@H](O)c1ccc([N+](=O)[O-])cc1)c1cccc2[nH]c(-c3ccccn3)nc12`, for which the IC50 in [3] and in [7] was 4.06 µM in each case. In addition, the CC50 in series [4] was found to be 1330 µM. Moreover, the selectivity ratio in series [5] and in series [6] was 328 throughout.
Turning to `CCC(CC)NC(=O)c1cccc2[nH]c(-c3ccc(OC)c(OC)c3)nc12`, the 50% inhibitory concentration (IC50) in series [3] amounted to 0.7 µM; in [8], 0.736 µM; in series [1] (setting [12]) it was 0.736 µM; in series [9] it was 0.736 µM. For the same molecule, the CC50 in series [4] came to 2.23 µM. In addition, the selectivity ratio in [5], in [10], in series [11] and in series [6] was 3 throughout.
On to `COc1ccc(-c2nc3c(C(=O)Nc4nc5ccccc5[nH]4)cccc3[nH]2)c(OC)c1OC`, for which the IC50 in series [3] came to 16.9 µM; in series [8], 16.7 µM; in series [1] (setting [12]) it was 16.7 µM; in series [9] it was 16.7 µM. The CC50 in [4] was 29 µM. The selectivity ratio in [5], in [10], in series [11] and in series [6] was 1.7 in each case.

As a reminder, the IC50 is the concentration that gives 50% inhibition.

For the origin of these results see ChEMBL document CHEMBL1765049, “Inhibitory properties of 2-substituent-1H-benzimidazole-4-carboxamide derivatives against enteroviruses” (Bioorg Med Chem, 2011).
